Compound activity as filed in PubChem BioAssay.
TRPC6 act: activators of mouse TRPC6 channel. Q61143. HEK293-TRPC6 membrane potential dye fluorescence; hits give high values. B-score at 10 µM. 310,000 compounds, 0.13% hits. AID 2550;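 active = B-score of the integrated fluorescence ratio above library mean plus 3 SD, and starting fluorescence ratio within library mean plus 5 SD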;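 also: higher score means more depolarization so channel activation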
TRPC4 act: TRPC4 (mouse) channel activation | HEK293 TRPC4beta/mu-opioid, Fluo4 calcium fluorescence; hits give high values | B-score at 10 µM | 310,000 compounds, 0.49% hits | AID 2237;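 active = B-score above 5 SD of library B-scores, and initial fluorescence ratio not above library mean plus 5 SD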;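 also: positive B-score marks a calcium rise read as TRPC4 activation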
Target sequence (Q9QUQ5 whole entry, looked up): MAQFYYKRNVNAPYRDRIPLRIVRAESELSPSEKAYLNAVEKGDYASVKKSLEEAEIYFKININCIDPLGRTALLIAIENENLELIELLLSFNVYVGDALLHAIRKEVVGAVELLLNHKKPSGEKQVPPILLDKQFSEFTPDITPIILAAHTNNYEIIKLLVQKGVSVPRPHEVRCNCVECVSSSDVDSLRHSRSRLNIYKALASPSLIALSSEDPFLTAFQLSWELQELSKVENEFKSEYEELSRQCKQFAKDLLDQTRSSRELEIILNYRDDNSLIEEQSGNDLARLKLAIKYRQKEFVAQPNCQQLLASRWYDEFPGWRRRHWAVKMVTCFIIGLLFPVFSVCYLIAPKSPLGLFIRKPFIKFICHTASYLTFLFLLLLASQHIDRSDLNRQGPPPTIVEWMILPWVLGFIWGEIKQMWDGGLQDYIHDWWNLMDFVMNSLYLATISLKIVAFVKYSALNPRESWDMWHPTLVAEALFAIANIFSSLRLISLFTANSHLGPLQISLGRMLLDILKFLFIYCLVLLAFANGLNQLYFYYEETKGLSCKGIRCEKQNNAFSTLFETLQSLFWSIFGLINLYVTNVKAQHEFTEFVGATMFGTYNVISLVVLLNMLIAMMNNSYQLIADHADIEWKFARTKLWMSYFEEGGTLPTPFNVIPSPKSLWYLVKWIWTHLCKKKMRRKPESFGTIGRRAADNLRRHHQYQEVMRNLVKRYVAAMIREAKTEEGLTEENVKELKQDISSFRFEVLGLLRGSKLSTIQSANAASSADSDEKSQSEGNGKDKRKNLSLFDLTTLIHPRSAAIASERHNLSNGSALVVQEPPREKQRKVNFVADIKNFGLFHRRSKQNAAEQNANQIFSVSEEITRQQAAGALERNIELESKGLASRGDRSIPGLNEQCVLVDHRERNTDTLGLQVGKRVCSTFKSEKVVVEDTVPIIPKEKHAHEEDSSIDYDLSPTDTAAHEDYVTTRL
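System – HEK293 cells stably co-expressing mouse TRPC4beta and mu-opioid receptor · Signal – Fluo4 calcium-sensitive dye fluorescence, kinetic, 1 Hz baseline · Benchmarks – buffer (low) and maximal DAMGO (high) · Read-out – B score of integrated fluorescence ratio per well · Incubation – dye loading 45 min room temperature, 110 s kinetic read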
TRPC4 block: TRPC4 (mouse) channel inhibition | Q9QUQ5 | B-score at 10 µM | 300,000 compounds, 0.39% hits | AID 2247 | HEK293 TRPC4beta/mu-opioid, DAMGO-evoked Fluo4 calcium flux; hits give low values;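 active = B-score over 3 SD under the library average, no early fluorescence shift, positive overall ratio signal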
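Material: HEK293 cells with stable TRPC4beta plus mu-opioid receptor expression; probe or stimulus: DAMGO in two steps, submaximal then maximal; technique: Fluo4 calcium fluorescence by kinetic imaging, 5 s 1 Hz baseline; measure: integrated fluorescence ratio relative to baseline, converted to per-well B score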
TRPC6 inh: mouse TRPC6 channel inhibition; HEK293-TRPC6, membrane potential dye, ACh-evoked depolarization; hits give low values; B-score at 10 µM; 310,000 compounds, 1.1% hits; AID 2553; Q61143;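 active = B-score under library mean minus 3 SD, initial fluorescence not abnormally high, positive integrated signal ratio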;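 also: B-score derived from integrated fluorescence ratio over the kinetic read; more negative B-score means stronger inhibition of depolarization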
TRPC4 PAM: TRPC4 (mouse) allosteric potentiation; Q9QUQ5; HEK293 TRPC4beta/mu-opioid, DAMGO EC20, Fluo-4 Ca2+ flux; hits give high values; B-score at 10 µM; 310,000 compounds, 0.42% hits;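 active = B-score of calcium response area above 5 SD of library B-scores, with initial fluorescence ratio within 5 SD of library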;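 also: B-score of integrated fluorescence ratio over time as area under calcium response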
TRPC4 spec 2: mouse TRPC4 off-target activity of TRPC6 inhibitors, second screen. shares compounds with TRPC6 inh. HEK293 TRPC4/MOR, membrane potential dye fluorescence; channel activated by saturating DAMGO dose. inhibition, % at 10 µM. 920 compounds, 42% hits. AID 2776;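 active = compounds whose fluorescence signal differed from control wells by over 3 SD, either direction, in both duplicate plates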
TRPC4 spec: mouse TRPC4 off-target activity of TRPC6 inhibitors | shares compounds with TRPC6 inh | HEK293 TRPC4/mu-opioid, membrane potential fluorescence | activity change, negative = inhibition, % at 10 µM | 920 compounds, 61% hits | AID 2777;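 active = rise or fall in signal beyond 3 SD of buffer-only wells in both replicate plates, either sign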;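 also: integrated kinetic ratio of fluorescence range over baseline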
HEK293 MPD ctr 2-1: second check of TRPC6 inhibitor effects in parental HEK293 cells. 920 compounds, 31% hits. signal change vs control, % at 10 µM. parental HEK293 membrane potential dye fluorescence; maximal acetylcholine challenge after compound addition. AID 2779. shares compounds with TRPC6 inh;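 active = membrane potential signal moving either way by over 3 SD of the maximum-effect control, in both duplicate plates, meaning non-specific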
HEK293 MPD ctr-1: checks TRPC6 inhibitor effects in parental HEK293 cells | parental HEK293 membrane potential dye fluorescence | 920 compounds, 60% hits | membrane potential signal change, % at 10 µM | shares compounds with TRPC6 inh;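 active = membrane potential signal shifting up or down by more than 3 SD of buffer-only wells, on both duplicate plates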
HEK293 MPD ctr-2: checks TRPC6 modulator effects in parental HEK293 cells; shares compounds with TRPC6 inh; 2,400 compounds, 51% hits; AID 488924; membrane potential dye fluorescence; membrane potential signal change, % at 10 µM;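 active = membrane potential signal moves up or down beyond 5 SD from buffer-only wells, on both duplicate plates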
HEK293 MPD ctr 2-2: second check of TRPC6 modulator effects in parental HEK293 cells. shares compounds with TRPC6 inh. membrane potential dye fluorescence; after compound, maximal acetylcholine stimulation. inhibition, % at 10 µM. 2,400 compounds, 14% hits;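 active = membrane potential signal drops by more than 5 SD from the mean control signal, in both duplicate plates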;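 also: plate controls were acetylcholine ECmax control wells for no effect and buffer only wells for full effect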
TRPC4 ctr mod: selectivity of TRPC6 modulators against mouse TRPC4; shares compounds with TRPC6 inh; HEK293 TRPC4/mu-opioid, membrane potential fluorescence; percent change from control (negative = decrease, positive = increase), % at 10 µM; 2,400 compounds, 69% hits;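 active = membrane potential signal moved up or down beyond 5 SD of buffer control wells, in both duplicate plates, actives on both sides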;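 also: plate controls were assay buffer wells for no effect and DAMGO maximal-effect wells for full effect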
TRPC4/MOR inh 2: second check of whether TRPC6 modulators also affect mouse TRPC4; shares compounds with TRPC6 inh; HEK293 TRPC4/mu-opioid, membrane potential dye fluorescence; stimulated with maximal-effect DAMGO; inhibition, % at 10 µM; 2,400 compounds, 55% hits; AID 488928;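 active = drop in membrane potential signal beyond 5 SD of the control wells in both duplicate plates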;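 also: TRPC4 counter screen for TRPC6 hits run under conditions tuned for TRPC6 not TRPC4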
TRPC6 inh conf: mouse TRPC6 inhibitor confirmation | shares compounds with TRPC6 inh | HEK293-TRPC6, membrane potential dye, ACh-evoked depolarization | inhibition, % at 10 µM | 3,300 compounds, 43% hits | AID 488960;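 active = fluorescence ratio falls more than 5 SD below the full-stimulation control mean, in both duplicate runs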;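 also: integrated fluorescence ratio of peak minus minimum over baseline after agonist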
TRPC6 act confirm: confirmation of mouse TRPC6 activators; 2,800 compounds, 11% hits; HEK293-TRPC6 membrane potential dye fluorescence, FDSS; shares compounds with TRPC6 inh; AID 488961; activation, % at 10 µM;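 active = ratio signal rise beyond 5 SD above unstimulated control wells' mean, seen in both duplicate runs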;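 also: plate controls were buffer EC0 wells for no effect and acetylcholine ECmax response for full effect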
Active calls of the source: *; i = inactive; / = no result given. The list is not random: actives were taken first. Their share in the collection is about 2.3%.

SMILES	TRPC6 act	TRPC4 act	TRPC4 block	TRPC6 inh	TRPC4 PAM	HEK293 MPD ctr-2	HEK293 MPD ctr 2-2	TRPC4 ctr mod	TRPC4/MOR inh 2	TRPC6 inh conf	TRPC6 act confirm	others
CCN(CC)c1ccc(C=C2C(=O)OC3(CCCC3)OC2=O)cc1	54.1*	i	i	i	i	763.0%*	i	116.0%*	i	i	295.0%*
Cc1ccc(NC(=S)NCCN(C2CCCCC2)C2CCCC2)cc1C	i	i	i	-5.25*	i	110.5%*	i	16.0%*	65.5%*	i	/
CCOC(=O)c1ccc(NC(=S)N2CCCC(C(=O)N3CCCC3)C2)cc1 (configuration not stated)	i	i	i	i	i	/	/	/	/	/	/
CCn1nc(C)c(NC(=O)c2cnn3c(C(F)F)cc(-c4ccccc4)nc23)c1C	i	i	i	i	i	/	/	/	/	/	/
Cc1cccc(-n2ccc(=O)c(C(=O)Nc3ccc(S(=O)(=O)N4CCOCC4)cc3)n2)c1	i	i	i	i	i	/	/	/	/	/	/
N#Cc1ccc(-c2nc3ccc(Br)cc3c(=O)n2O)cc1	i	i	i	i	i	/	/	/	/	/	/
O=C(O)c1cc(Br)ccc1NS(=O)(=O)c1cccc2nsnc12	12.8*	i	i	i	i	i	i	15.5%*	i	i	33.5%*
OC1(c2ccccc2)CCN(Cc2ccccc2)CC1	i	i	i	i	i	/	/	/	/	/	/
CC(C)(C)NC(=O)C(c1ccc(O)cc1)N(Cc1ccco1)C(=O)CCC(=O)Nc1ccccn1 (configuration not stated)	i	i	i	i	i	/	/	/	/	/	/
CN(C)CCN(Cc1ccco1)C(=O)c1oc2ccccc2c1NC(=O)COc1ccccc1	i	i	i	-5.65*	i	90.5%*	i	i	85.0%*	55.0%*	i
Cn1cc(/C=C(\NC(=O)c2ccccc2)C(=O)N2CCOCC2)c2ccccc21	i	i	i	i	i	/	/	/	/	/	/
Cc1ccc(C)c(C(=O)c2c(C)nc3sccn23)c1	i	i	i	-6.11*	i	i	i	10.0%*	i	i	i
CN1C2CCC1CC(OC(=O)c1c[nH]c3ccccc13)C2 (configuration not stated)	i	i	i	i	i	/	/	/	/	/	/
O=C1c2cccc3c(Nc4ccccc4Cl)c([N+](=O)[O-])cc(c23)C(=O)N1CCO	i	i	i	-10.1*	i	-100.5%*	i	-25.5%*	81.0%*	47.0%*	i
CNC(=O)NC(=O)COC(=O)/C=C/c1cccc(Br)c1	i	i	i	-8.48*	i	/	/	/	/	i	i	TRPC4 spec 2=i;TRPC4 spec=i;HEK293 MPD ctr 2-1=i;HEK293 MPD ctr-1=i
Cc1c(C)n(Cc2ccccc2)c2ncnc(NN)c12	i	i	i	i	i	/	/	/	/	/	/
Cc1ccc2c(c1)sc(-c1ccc(N(C)C)cc1)[n+]2C	i	i	i	-5.55*	i	i	84.5%*	i	i	56.5%*	i
CCn1c(/C=C/N(C)c2ccccc2)[n+](CC)c2ccc(Cl)cc21	i	i	i	-8.64*	i	/	/	/	/	64.8%*	i	TRPC4 spec 2=i;TRPC4 spec=-28.6%*;HEK293 MPD ctr 2-1=24.5%*;HEK293 MPD ctr-1=-411.0%*
CCn1ncc(C2=NOC(C(=O)Nc3cnn(C45CC6CC(CC(C6)C4)C5)c3)C2)c1C (configuration not stated)	18.7*	i	i	i	i	i	i	i	i	/	126.5%*
Cc1csc2ncnc(NCCc3ccccn3)c12	i	i	i	i	i	/	/	/	/	/	/
Cc1cc(C)c(S(=O)(=O)c2c(C)cccc2C)c(OCC(C)C)n1	i	i	i	i	i	/	/	/	/	/	/
c1ccc(-c2csc(Nc3cccnc3)n2)nc1	i	i	/	-6.03*	i	-84.5%*	i	-17.5%*	i	i	i
CCN(CC)CCNC1=NCCn2c1cc1cc(OC)ccc12	i	i	i	-6.7*	i	-145.5%*	i	-27.5%*	43.5%*	i	i
COc1ccc(OCC(=O)Nc2ccccc2N2CCCCC2)cc1	i	i	i	i	i	/	/	/	/	/	/
CC(/C=N/NC(=O)c1cc(-c2cccnc2)nc2c1c(C)nn2-c1ccccc1)=C\c1ccccc1	i	i	i	i	i	/	/	/	/	/	/
Nc1ccc(Br)c2c1C(=O)c1ccccc1C2=O	i	i	i	i	i	/	/	/	/	/	/
Clc1ccc(-c2cn(-c3ccccc3)c3[n+]2CCS3)cc1	i	i	i	-7.36*	i	-95.5%*	58.0%*	-16.5%*	i	47.5%*	i
